Rows were chosen to be rich in hits. Some 3% of all compounds tested hit in one or more screens of this group.
Casp6 inh = caspase-6 (human) enzyme inhibition; hit rate 0.53% among 350,000; P55212; inhibition, % at 12.5 µM; purified caspase-6, Z-VEID-R110 cleavage fluorescence;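 active = mean inhibition across replicates at least about 35%, with every replicate also reaching that limit, limit read from the data; inconclusive = only one of the two criteria met; inactive = neither criterion met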;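 note: 0% = median of neutral control wells and 100% = no fluorescence left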
esBAF inh = blocks esBAF chromatin remodeling in mouse ES cells | Bmi1-luciferase knock-in reporter, 24 h; 100% = twice the neutral-well signal | reporter increase, % at 12.5 µM | hit rate 2% among 350,000 | AID 602393; in the data active = activation above about 40%; inconclusive = no clear call, values can overlap the other calls;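 note: 0% = median of the plate's neutral control wells and 100% = double that signal; a rise in the Bmi1 reporter signal indicates esBAF inhibition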
NSD2 inh = NSD2 (human) methyltransferase inhibition; O96028; NSD2 peptide methylation, AlphaScreen, 120 min; inhibition, % at 12.5 µM; hit rate 0.54% among 310,000; in the data active = inhibition above about 50%
Wnt bcat act = activators of Wnt/beta-catenin signaling. hit rate 1.2% among 300,000. AID 743398. activation, % at 9.35 µM. Wnt/beta-catenin reporter cell assay, activator, plate reader; in the data active = activation above about 30%, passing the limit was not always enough; inconclusive = no clear call, values can overlap the other calls;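 note: 0% = neutral control wells and 100% = positive control wells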
Xi reactivation = X-chromosome reactivation activator; hit rate 0.055% among 360,000; activation, % at 7.58 µM; XiGFP mouse fibroblasts, % GFP-positive cells imaging, 3 d; cells co-treated with 5-aza-dC sensitizer; scaled so ellipticine positive control = 100%;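 active = mean normalized replicate activation at least 10% and every replicate at or above 10%; inconclusive = only one of the two criteria met; inactive = mean below 10% and not all replicates reach 10%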;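 note: 0% = median of on-plate neutral control wells and 100% = ellipticine 6 µM median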
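System: 68-5-11 XiGFP fibroblast line; Timing: 3 days compound exposure; Compound dosing: one concentration, pinned; Benchmarks: positive control ellipticine, 6 µM final; Buffer or medium: DMEM containing 5-aza-dC.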
MITF act = MITF TRPM1 promoter activation in melanoma cells; hit rate 0.75% among 300,000; SK-MEL-5 TRPM1-promoter luciferase, 24 h; % of positive control, neutral wells = 0; activation, % at 12.5 µM;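 active = mean activation of at least 80% with every replicate also reaching 80%; inconclusive = mean reaches 80% but some replicate falls short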;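 note: 0% = neutral control wells and 100% = parthenolide positive control wells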
* hit, by the source's call; ? = inconclusive; / = not tested or not shown.

SMILES | Casp6 inh | esBAF inh | NSD2 inh | Wnt bcat act | Xi reactivation | MITF act
O=C(Cc1ccccc1)N1CC(=O)N2[C@H](CO)[C@H](c3ccc(C#CCc4ccccc4)cc3)[C@H]2C1 | -0.9 | / | / | / | 0.1 | /
O=C(Cc1cccnc1)N[C@@H]1CC[C@@H](CCn2cc(-c3ccccc3F)nn2)O[C@@H]1CO | 2.4 | -1.1 | / | / | 0.1 | /
COc1ccc(S(=O)(=O)N(C)C[C@H]2OCCCC[C@@H](C)Oc3ccc(NS(=O)(=O)c4ccccc4)cc3C(=O)N([C@@H](C)CO)C[C@H]2C)cc1 | -0.4 | -1.1 | / | / | 0.0 | /
CCNC(=O)[C@@H]1[C@@H](CO)[C@@H]2Cn3c(ccc(-c4ccc(OC)cc4)c3=O)[C@@H]2N1Cc1ccccc1 | 11.4 | 2.2 | / | / | 0.3 | /
O=C(N/N=C/c1ccc(OC(=O)c2ccccc2Cl)cc1)c1ccccn1 | / | / | -1.1 | / | / | 96.5*
O=C(NNC(=O)c1cc2ccccc2oc1=O)c1ccccc1 | 0.4 | 54.7* | -1.4 | 8.8 | 0.0 | /
O=C(c1cc2ccccc2o1)N1CCCC1 | -2.4 | / | -1.5 | -0.1 | -0.5 | 9.9
Cc1cccnc1NC(=O)Nc1ccc(F)cc1 | / | 51.2* | -0.2 | 0.2 | / | 40.0
c1ccc2c(-c3nc4ccccc4[nH]3)cccc2c1 | -2.2 | / | -1.8 | -2.8 | 0.1 | /
COC(=O)CCNC(=O)c1ccc2nc(Cc3ccc(OC)cc3)oc2c1 | -0.5 | 2.8 | 2.9 | 6.4 | 0.1 | 4.2
C[C@H]1CN([C@@H](C)CO)C(=O)c2ccccc2-c2ccccc2CO[C@H]1CN(C)C(=O)c1ccncc1 | -0.4 | -5.2 | / | / | -0.3 | /
COc1ccc(C(=O)Nc2nc(CC(=O)NCc3ccc(F)cc3)cs2)cc1 | -0.2 | 49.9* | -2.7 | 10.8 | 0.1 | 19.8
C#Cc1ccc([C@H]2C=C(C(=O)NC3CC3)O[C@@H](OCc3ccc(CO)cc3)C2)cc1 | 4.6 | / | / | / | / | /
Cc1ccc(/C=C/C(=O)NCc2cccs2)cc1 | / | 46.2* | -1.8 | / | 0.0 | 45.5
CCCNC(=O)C[C@H]1C[C@H]2c3cc(NC(=O)Nc4ccccc4)ccc3O[C@H]2[C@@H](CO)O1 | / | 6.0 | / | / | 0.1 | /
CN1C(=O)CSc2ccc(NC(=O)N3CCc4ccccc43)cc21 | 2.7 | 93.7* | -0.9 | 28.7 | / | 70.0
Cc1nnc(NS(=O)(=O)c2ccc(N=Nc3ccc(N)nc3N)cc2)s1 | 68.5* | 6.3 | 21.9 | -1.8 | 0.0 | 11.9
CCSc1cc(N2CCCC2)nc(-c2ccc(Cl)cc2)n1 | 2.1 | 1.2 | / | -0.6 | 0.0 | -0.3
CCCCN=C(C)c1c(O)c2ccccc2oc1=O | / | 41.8* | 19.2 | -0.9 | / | /
O=C(NCCc1ccccc1)c1cccnc1 | / | 26.1 | 6.9 | 34.1* | / | 44.6
CC(C)N=C(Nc1cccnc1)c1ccccc1 | 38.9* | 4.6 | -0.1 | -4.0 | 0.0 | 4.5
COc1ccc(-c2ccc(C(=O)Nc3ccc(OC)nc3)c3occc23)c(C)c1 | -1.5 | 12.8 | -5.9 | -0.6 | 0.2 | /
COCC(=O)Nc1nc2ccc(C)cc2s1 | / | / | 0.1 | 39.7* | / | 49.2
CCOC(=O)N1CCN(c2ccc(C(C)=O)cc2F)CC1 | / | 6.1 | -3.8 | -5.9 | / | -7.0
S=C(NCC1CCCO1)Nc1ccc(Cl)cc1 (centres undefined) | -0.1 | / | -1.7 | 4.0 | -0.1 | 6.0
SMILES | Casp6 inh | esBAF inh | NSD2 inh | Wnt bcat act | Xi reactivation | MITF act
Cc1ccc(O)c(C2=Nc3ccccc3C2(C)C)c1 | -0.2 | 66.9* | / | -1.3 | 0.1 | 98.4*
Cc1ccc(-c2nc(-c3ccncc3)no2)cc1 | -2.0 | 1.2 | 0.4 | 33.2* | 0.1 | 23.3
O=C(Cc1csc(NC(=O)Nc2ccc(Cl)cc2)n1)NCc1ccccn1 | 1.1 | 45.1* | 0.5 | 3.0 | 0.2 | 58.5
CCOC(=O)CN1C(=O)S/C(=C/c2ccco2)C1=O | 10.8 | -2.4 | 9.8 | 4.1 | 0.3 | -5.6
CC(=O)Nc1ccc(NC(=O)Nc2ccc3c(c2)N(C)C(=O)CS3)cc1 | 0.3 | / | 1.0 | / | 0.7 | -7.0
CCN1CCN(c2cc(C)c3cc(NC(=O)c4cccs4)ccc3n2)CC1 | -16.4 | -0.3 | / | 8.8 | 12.1* | 57.4
Nc1ccc(-c2ncc(-c3ccccc3)o2)cc1 | -1.5 | -62.1 | 3.1 | 1.2 | 0.0 | -58.6
Cc1ccc(S(=O)(=O)NC2=C(N3CCN(Cc4ccccc4)CC3)C(=O)c3ccccc3C2=O)cc1 | 9.0 | / | 40.3 | / | 0.0 | -38.8
CC(C)NC(=O)N(C)C[C@@H]1Oc2cc(C#CCN(C)C)ccc2S(=O)(=O)N([C@@H](C)CO)C[C@H]1C | 1.7 | 0.3 | / | / | -0.5 | /
O=C(NC1CCCCC1)c1ccc(-c2ccccc2[N+](=O)[O-])o1 | 1.0 | 89.2* | 8.1 | 24.9 | -0.1 | 11.2

Screening data: PubChem, Broad Institute
